Legend:
[1] = preclinical tolerability in animals; format: in vivo; conditions: preclinical studies; unpublished data
wild-type EGFR = wild-type EGFR (Homo sapiens, UniProt P00533); assay: kinase inhibition, wild-type EGFR; format: biochemical; conditions: read-out: IC50 against wild-type EGFR; kinase level; unpublished data
EGFR T790M-mutated NSCLC = assay: phase I dose-escalation: efficacy; format: in vivo, patients; conditions: FAS
Procedure, shortened: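 Adults with T790M+ NSCLC (ARMS-confirmed) progressing on prior EGFR-TKIs; 3+3 escalation. Oral tablet, empty stomach: single dose day 1, then after 7 days continuous dosing in 21-day cycles (25–300 mg/day) until progression. CT/MRI brain, CT neck/chest/abdomen, bone scan every eight cycles; assessed at baseline, cycles 2, 4, 6, then every 2 cycles. RECIST v1.1 best overall response; disease control confirmed by imaging every 6 weeks.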

Chain of wild-type EGFR (P00533 25-1210): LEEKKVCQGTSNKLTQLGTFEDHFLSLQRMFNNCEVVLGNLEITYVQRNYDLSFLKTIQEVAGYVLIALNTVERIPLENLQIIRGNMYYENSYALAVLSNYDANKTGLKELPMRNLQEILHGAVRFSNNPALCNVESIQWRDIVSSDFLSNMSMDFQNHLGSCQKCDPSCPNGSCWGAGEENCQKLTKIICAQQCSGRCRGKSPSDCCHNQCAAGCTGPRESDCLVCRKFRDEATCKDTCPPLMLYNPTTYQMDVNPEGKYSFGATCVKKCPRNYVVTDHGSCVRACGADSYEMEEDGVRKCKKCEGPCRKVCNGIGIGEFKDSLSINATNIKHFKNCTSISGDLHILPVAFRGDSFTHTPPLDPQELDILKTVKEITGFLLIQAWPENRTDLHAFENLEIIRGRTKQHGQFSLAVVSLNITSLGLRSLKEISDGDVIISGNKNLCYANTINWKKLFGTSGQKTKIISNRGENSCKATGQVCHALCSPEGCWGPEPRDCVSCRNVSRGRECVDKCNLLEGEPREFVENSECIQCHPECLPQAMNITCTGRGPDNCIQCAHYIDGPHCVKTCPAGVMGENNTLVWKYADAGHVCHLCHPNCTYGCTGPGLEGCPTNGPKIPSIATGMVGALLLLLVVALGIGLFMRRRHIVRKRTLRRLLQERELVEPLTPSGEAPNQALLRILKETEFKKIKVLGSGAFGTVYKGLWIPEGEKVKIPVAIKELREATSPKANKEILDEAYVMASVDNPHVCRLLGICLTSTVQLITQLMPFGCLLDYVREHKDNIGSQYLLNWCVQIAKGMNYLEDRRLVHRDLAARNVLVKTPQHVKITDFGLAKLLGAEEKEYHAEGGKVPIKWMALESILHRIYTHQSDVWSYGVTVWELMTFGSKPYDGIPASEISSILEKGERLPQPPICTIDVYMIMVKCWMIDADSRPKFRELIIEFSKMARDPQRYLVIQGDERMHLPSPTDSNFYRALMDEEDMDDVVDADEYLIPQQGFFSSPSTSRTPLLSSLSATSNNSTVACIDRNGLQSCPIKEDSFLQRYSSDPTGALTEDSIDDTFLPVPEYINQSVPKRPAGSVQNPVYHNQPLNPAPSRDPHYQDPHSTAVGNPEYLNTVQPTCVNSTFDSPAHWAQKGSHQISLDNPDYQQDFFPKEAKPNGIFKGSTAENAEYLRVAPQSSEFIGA

For `C=CC(=O)Nc1cc(Nc2ncc(Cl)c(Nc3ccccc3C(=O)C(=O)N(C)C)n2)c(OC)cc1N1CCN(C)CC1` [BPI-15086], the tolerability in animals [1] was “well tolerated”, the IC50 (wild-type EGFR) was 0.503 µM and the “Best overall response: Complete response” value (EGFR T790M-mutated NSCLC; 25 mg/day (n = 1)) was 0 n (%). The “Best overall response: Not evaluable” value (EGFR T790M-mutated NSCLC; 25 mg/day (n = 1)) was 0 n (%), the “Best overall response: Partial response” value (EGFR T790M-mutated NSCLC; 25 mg/day (n = 1)) was 0 n (%) and the “Best overall response: Progressive disease” value (EGFR T790M-mutated NSCLC; 25 mg/day (n = 1)) was 1 (100.0) n (%). The “Best overall response: Stable disease” value (EGFR T790M-mutated NSCLC; 25 mg/day (n = 1)) was 0 n (%), the “PFS, median (95% CI)” value (EGFR T790M-mutated NSCLC; 25 mg/day (n = 1)) was 1.5 (NE-NE) months and the “Best overall response: Complete response” value (EGFR T790M-mutated NSCLC; 50 mg/day (n = 3)) was 0 n (%). For the same compound, the “Best overall response: Not evaluable” value (EGFR T790M-mutated NSCLC; 50 mg/day (n = 3)) was 0 n (%), the “Best overall response: Partial response” value (EGFR T790M-mutated NSCLC; 50 mg/day (n = 3)) was 0 n (%) and the “Best overall response: Progressive disease” value (EGFR T790M-mutated NSCLC; 50 mg/day (n = 3)) was 1 (33.3) n (%). For the same compound, the “Best overall response: Stable disease” value (EGFR T790M-mutated NSCLC; 50 mg/day (n = 3)) was 2 (66.7) n (%), the “OS, median (95% CI)” value (EGFR T790M-mutated NSCLC; 50 mg/day (n = 3)) was 15.0 (8.4-15.0) months and the “PFS, median (95% CI)” value (EGFR T790M-mutated NSCLC; 50 mg/day (n = 3)) was 4.3 (1.6-5.8) months. For the same compound, the “Best overall response: Complete response” value (EGFR T790M-mutated NSCLC; 100 mg/day (n = 3)) was 0 n (%), the “Best overall response: Not evaluable” value (EGFR T790M-mutated NSCLC; 100 mg/day (n = 3)) was 0 n (%) and the “Best overall response: Partial response” value (EGFR T790M-mutated NSCLC; 100 mg/day (n = 3)) was 1 (33.3) n (%). For the same compound, the “Best overall response: Progressive disease” value (EGFR T790M-mutated NSCLC; 100 mg/day (n = 3)) was 2 (66.7) n (%), the “Best overall response: Stable disease” value (EGFR T790M-mutated NSCLC; 100 mg/day (n = 3)) was 0 n (%) and the “DOR, median (95% CI)” value (EGFR T790M-mutated NSCLC; 100 mg/day (n = 3)) was 9.7 (NE-NE) months. The “OS, median (95% CI)” value (EGFR T790M-mutated NSCLC; 100 mg/day (n = 3)) was 16.1 (NE-NE) months, the “PFS, median (95% CI)” value (EGFR T790M-mutated NSCLC; 100 mg/day (n = 3)) was 1.6 (1.5-12.6) months and the “Best overall response: Complete response” value (EGFR T790M-mutated NSCLC; 200 mg/day (n = 7)) was 0 n (%). For the same compound, the “Best overall response: Not evaluable” value (EGFR T790M-mutated NSCLC; 200 mg/day (n = 7)) was 1 (14.3) n (%), the “Best overall response: Partial response” value (EGFR T790M-mutated NSCLC; 200 mg/day (n = 7)) was 2 (28.6) n (%) and the “Best overall response: Progressive disease” value (EGFR T790M-mutated NSCLC; 200 mg/day (n = 7)) was 3 (42.9) n (%). For the same compound, the “Best overall response: Stable disease” value (EGFR T790M-mutated NSCLC; 200 mg/day (n = 7)) was 1 (14.3) n (%), the “DOR, median (95% CI)” value (EGFR T790M-mutated NSCLC; 200 mg/day (n = 7)) was 6.7 (3.7-9.8) months and the “PFS, median (95% CI)” value (EGFR T790M-mutated NSCLC; 200 mg/day (n = 7)) was 3.0 (1.6-11.3) months. The “Best overall response: Complete response” value (EGFR T790M-mutated NSCLC; 300 mg/day (n = 3)) was 0 n (%), the “Best overall response: Not evaluable” value (EGFR T790M-mutated NSCLC; 300 mg/day (n = 3)) was 1 (33.3) n (%) and the “Best overall response: Partial response” value (EGFR T790M-mutated NSCLC; 300 mg/day (n = 3)) was 0 n (%). The “Best overall response: Progressive disease” value (EGFR T790M-mutated NSCLC; 300 mg/day (n = 3)) was 0 n (%), the “Best overall response: Stable disease” value (EGFR T790M-mutated NSCLC; 300 mg/day (n = 3)) was 2 (66.7) n (%) and the “OS, median (95% CI)” value (EGFR T790M-mutated NSCLC; 300 mg/day (n = 3)) was 9.2 (NE-NE) months. The “PD, patients” value (EGFR T790M-mutated NSCLC; 25-mg/day) was 100%, the “PR, patients” value (EGFR T790M-mutated NSCLC; 25-mg/day, 50-mg/day, and 300-mg/day groups) was “none of the patients” and the “PD, patients” value (EGFR T790M-mutated NSCLC; 50-mg/day) was 33.3%. The DCR (EGFR T790M-mutated NSCLC; 50-mg/day, 2/3 patients) was 66.7%, the “PD, patients” value (EGFR T790M-mutated NSCLC; 100-mg/day) was 66.7% and the “PR, patients” value (EGFR T790M-mutated NSCLC; 100-mg/day) was 33.3%. The DCR (EGFR T790M-mutated NSCLC; 100-mg/day, 1/3 patients) was 33.3%, the “PD, patients” value (EGFR T790M-mutated NSCLC; 200-mg/day) was 42.9% and the “PR, patients” value (EGFR T790M-mutated NSCLC; 200-mg/day) was 28.6%. The DCR (EGFR T790M-mutated NSCLC; 200-mg/day, 3/7 patients) was 42.9%, the DCR (EGFR T790M-mutated NSCLC; 300-mg/day, 2/3 patients) was 66.7% and the “Best overall response: Complete response” value (EGFR T790M-mutated NSCLC; All (n = 17)) was 0 n (%). The “Best overall response: Not evaluable” value (EGFR T790M-mutated NSCLC; All (n = 17)) was 2 (11.8) n (%), the “Best overall response: Partial response” value (EGFR T790M-mutated NSCLC; All (n = 17)) was 3 (17.6) n (%) and the “Best overall response: Progressive disease” value (EGFR T790M-mutated NSCLC; All (n = 17)) was 7 (41.2) n (%). For the same compound, the “Best overall response: Stable disease” value (EGFR T790M-mutated NSCLC; All (n = 17)) was 5 (29.4) n (%), the “DOR, median (95% CI)” value (EGFR T790M-mutated NSCLC; All (n = 17)) was 9.7 (3.7-9.8) months and the “OS, median (95% CI)” value (EGFR T790M-mutated NSCLC; All (n = 17)) was 15.0 (8.4-16.1) months. The “PFS, median (95% CI)” value (EGFR T790M-mutated NSCLC; All (n = 17)) was 1.6 (1.6-5.3) months, the “CR, patients” value (EGFR T790M-mutated NSCLC; all 17 patients) was “No patients showed CR” and the DCR (EGFR T790M-mutated NSCLC; all 17 patients) was 47.1%. For the same compound, the ORR (EGFR T790M-mutated NSCLC; all 17 patients) was 17.6%, the “PD, patients” value (EGFR T790M-mutated NSCLC; all 17 patients) was 41.2% and the “confirmed PR, patients” value (EGFR T790M-mutated NSCLC; all 17 patients) was 17.6%. The “could not be assessed for response, patients” value (EGFR T790M-mutated NSCLC; all 17 patients) was 11.8%, the response (EGFR T790M-mutated NSCLC; one patient of the 25-mg/day dose group) was “no response was observed” and the “PD, patients” value (EGFR T790M-mutated NSCLC; three patients in the 300-mg/day group) was “None”.

Reference: PMC9271465 (ESMO Open, 2022)
